From ChEMBL document CHEMBL1275591, “Cellular pharmacodynamics of the novel biaryloxazolidinone radezolid: studies with infected phagocytic and nonphagocytic cells, using Staphylococcus aureus, Staphylococcus epidermidis, Listeria monocytogenes, and Legionella pneumophila” (Antimicrob Agents Chemother, 2010)
Converted amounts (≈) assume the structure as drawn.

How the values were obtained:
Staphylococcus aureus [1] = assay: Antimicrobial activity against methicillin-susceptible Staphylococcus aureus ATCC 25923 after 24 hrs; assay type: functional; conditions: ATCC 25923, 24 h
Staphylococcus aureus [2] = assay: Antimicrobial activity against hospital acquired methicillin-resistant Staphylococcus aureus ATCC 33591 after 24 hrs; assay type: functional; conditions: ATCC 33591, 24 h
Staphylococcus aureus [3] = assay: Antimicrobial activity against hospital acquired methicillin-resistant Staphylococcus aureus SA238 after 24 hrs; assay type: functional; conditions: SA238, 24 h
Staphylococcus aureus [4] = assay: Antimicrobial activity against methicillin-resistant, vancomycin intermediate Staphylococcus aureus NRS18 after 24 hrs; assay type: functional; conditions: NRS18, 24 h
Listeria monocytogenes = assay: Antimicrobial activity against Listeria monocytogenes EGD after 24 hrs; assay type: functional
Legionella pneumophila [5] = assay: Antimicrobial activity against Legionella pneumophila ATCC 33153 after 48 hrs; assay type: functional; conditions: ATCC 33153, 48 h
[6] = system: Staphylococcus epidermidis; assay: Antimicrobial activity against Staphylococcus epidermidis infected in THP1 cells after 24 hrs; assay type: functional, organism-based; conditions: THP-1, 24 h
Procedure, shortened: (§1)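 Bacteria were phagocytosed by human THP-1 macrophage-like cells, then exposed to a range of drug concentrations for a fixed time: 24 h for S. aureus, S. epidermidis and L. monocytogenes, 48 h for L. pneumophila. Change in CFU versus the initial inoculum was fitted with a sigmoidal curve to give Emin, Emax (relative maximal efficacy), EC50 and static concentration (Cs).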

Legionella pneumophila [7] = assay: Antimicrobial activity against Legionella pneumophila ATCC 33153 infected in THP1 cells after 48hrs; assay type: functional, organism-based; conditions: ATCC 33153, THP-1, 48 h; procedure, shortened: as §1
Staphylococcus aureus [8] = assay: Bacteriostatic activity against Staphylococcus aureus infected in THP1 cells after 24 hrs; assay type: functional, THP-1; procedure, shortened: as §1
Staphylococcus aureus [9] = assay: Antimicrobial activity against linezolid-susceptible Staphylococcus aureus ATCC 25923 infected in THP1 cells assessed as log reduction in bacterial count after 24 hrs; assay type: functional, THP-1; procedure, shortened: as §1
Staphylococcus aureus [10] = assay: Antimicrobial activity against linezolid-susceptible Staphylococcus aureus SA040 infected in THP1 cells assessed as log reduction in bacterial count after 24 hrs; assay type: functional, THP-1; procedure, shortened: as §1
Staphylococcus aureus [11] = assay: Antimicrobial activity against linezolid-susceptible Staphylococcus aureus SA238 infected in THP1 cells assessed as log reduction in bacterial count after 24 hrs; assay type: functional, THP-1; procedure, shortened: as §1
Staphylococcus aureus [12] = assay: Antimicrobial activity against linezolid-susceptible Staphylococcus aureus ATCC 25923 infected in THP1 cells after 24 hrs; assay type: functional, organism-based; conditions: ATCC 25923, THP-1, 24 h; procedure, shortened: as §1
Staphylococcus aureus [13] = assay: Antimicrobial activity against linezolid-susceptible Staphylococcus aureus NRS384 infected in THP1 cells after 24 hrs; assay type: functional, organism-based; conditions: NRS384, THP-1, 24 h; procedure, shortened: as §1
Staphylococcus aureus [14] = assay: Antimicrobial activity against linezolid-susceptible Staphylococcus aureus NRS18 infected in THP1 cells after 24 hrs; assay type: functional, organism-based; conditions: NRS18, THP-1, 24 h; procedure, shortened: as §1
Staphylococcus aureus [15] = assay: Bacteriostatic activity against linezolid-susceptible Staphylococcus aureus ATCC 25923 infected in THP1 cells after 24 hrs; assay type: functional, THP-1
Procedure, shortened: (§2)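 Human THP-1 myelomonocytic (macrophage-like) cells infected with S. aureus, then exposed 24 h to a range of antibiotic concentrations. CFU change was measured against the initial inoculum. A sigmoidal dose-response curve was fitted to give Emin, Emax and EC50, and the apparent static concentration (Cs) was taken from the fit.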

Staphylococcus aureus [16] = assay: Bacteriostatic activity against linezolid-susceptible Staphylococcus aureus NRS384 infected in THP1 cells after 24 hrs; assay type: functional, THP-1; procedure, shortened: as §2
Staphylococcus aureus [17] = assay: Bacteriostatic activity against linezolid-susceptible Staphylococcus aureus NRS18 infected in THP1 cells after 24 hrs; assay type: functional, THP-1; procedure, shortened: as §2
Staphylococcus aureus [18] = assay: Bacteriostatic activity against linezolid-susceptible Staphylococcus aureus SA238 infected in THP1 cells after 24 hrs; assay type: functional, THP-1; procedure, shortened: as §2
Staphylococcus aureus [19] = assay: Bacteriostatic activity against linezolid-resistant Staphylococcus aureus SA040L infected in THP1 cells after 24 hrs; assay type: functional, THP-1; procedure, shortened: as §2
Staphylococcus aureus [20] = assay: Bacteriostatic activity against linezolid-resistant Staphylococcus aureus SA238L infected in THP1 cells after 24 hrs; assay type: functional, THP-1; procedure, shortened: as §2
Staphylococcus aureus [21] = assay: Antimicrobial activity against linezolid-resistant Staphylococcus aureus SA238L infected in Calu-3 cells assessed as log reduction in bacterial count after 24 hrs; assay type: functional
Procedure, shortened: (§3)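 S. aureus was internalized by adherent nonphagocytic cells: Calu-3, HUVEC, keratinocytes on collagen-coated wells, osteoblasts, or rat embryo fibroblasts. Inoculum was 5 × 10^7 to 1 × 10^8 bacteria/ml with 2 h phagocytosis (HUVEC: 2 × 10^6/ml, 1 h). Cells were then exposed to graded drug concentrations for 24 h. CFU change versus the original inoculum was fitted sigmoidally for Emax and Cs.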

Staphylococcus aureus [22] = assay: Bacteriostatic activity against linezolid-susceptible Staphylococcus aureus SA238 infected in Calu-3 cells after 24 hrs; assay type: functional
Procedure, shortened: (§4)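 Adherent nonphagocytic cells were infected at 5 × 10^7 to 1 × 10^8 bacteria/ml with 2 h phagocytosis. Cells used: Calu-3 bronchial epithelium grown in uncoated flasks, neonatal foreskin keratinocytes on collagen-coated wells, primary human osteoblasts, and primary rat embryo fibroblasts. Antibiotic was then given over a concentration range for 24 h. Cs came from a sigmoidal fit of CFU change.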

Staphylococcus aureus [23] = assay: Antimicrobial activity against linezolid-resistant Staphylococcus aureus SA238L infected in human epidermal keratinocytes cells assessed as log reduction in bacterial count after 24 hrs; assay type: functional; procedure, shortened: as §3
Staphylococcus aureus [24] = assay: Antimicrobial activity against linezolid-susceptible Staphylococcus aureus SA238 infected in human osteoblasts cells assessed as log reduction in bacterial count after 24 hrs; assay type: functional; procedure, shortened: as §3
Staphylococcus aureus [25] = assay: Bacteriostatic activity against linezolid-resistant Staphylococcus aureus SA238L infected in human osteoblasts cells after 24 hrs; assay type: functional; procedure, shortened: as §4
Staphylococcus aureus [26] = assay: Antimicrobial activity against linezolid-susceptible Staphylococcus aureus SA238 infected in rat fibroblast cells assessed as log reduction in bacterial count after 24 hrs; assay type: functional; procedure, shortened: as §3
[27] = Ratio of drug level for cellular to extracellular region of Staphylococcus aureus infected human Calu3 cells at 4 mg/liter after 2 hrs; assay type: ADME, cell-based; conditions: calu-3, 2 h
Procedure, shortened: (§5)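 Cells were exposed to [14C]radezolid for 2 or 24 h. Cell-associated drug in lysates was measured by liquid scintillation counting (detection limit 0.003 mg/liter; linear 0.01–0.78 mg/liter). Content was normalised to cell protein (Lowry). It was converted to apparent cellular concentration at 5 μl per mg protein and expressed relative to the extracellular concentration.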

[28] = Ratio of drug level for cellular to extracellular region of Staphylococcus aureus infected rat fibroblast at 4 mg/liter after 2 hrs; assay type: ADME, cell-based; procedure, shortened: as §5
HUVEC = assay: Ratio of drug level for cellular to extracellular region of Staphylococcus aureus infected HUVEC cells at 4 mg/liter after 24 hrs; assay type: ADME, cell-based; conditions: human; procedure, shortened: as §5
[29] = Ratio of drug level for cellular to extracellular region of Staphylococcus aureus infected human Calu3 cells at 4 mg/liter after 24 hrs; assay type: ADME, cell-based; conditions: calu-3, 24 h; procedure, shortened: as §5
Staphylococcus aureus [30] = assay: Antimicrobial activity against linezolid-susceptible Staphylococcus aureus SA238 infected in THP1 cells at pH 7.4 after 24 hrs; assay type: functional, organism-based; conditions: SA238, THP-1, 24 h
Staphylococcus aureus [31] = assay: Antimicrobial activity against linezolid-susceptible Staphylococcus aureus SA238 infected in THP-1 cells at pH 5.5 after 24 hrs; assay type: functional, organism-based; conditions: SA238, THP-1, 24 h
Staphylococcus aureus [32] = assay: Bacteriostatic activity against linezolid-susceptible Staphylococcus aureus SA238 infected in THP1 cells at pH 7.4 after 24 hrs; assay type: functional, THP-1
Staphylococcus aureus [33] = assay: Bacteriostatic activity against linezolid-susceptible Staphylococcus aureus SA238 infected in THP1 cells at pH 5.5 after 24 hrs; assay type: functional, THP-1
Staphylococcus aureus [34] = assay: Bacteriostatic activity against linezolid-susceptible Staphylococcus aureus SA238 after 24 hrs; assay type: functional
Procedure, shortened: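 Extracellular concentration-response in Mueller-Hinton broth over 24 h. Change in CFU was fitted to a sigmoidal function, and the apparent static concentration (Cs) was derived from the fit.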

## CC(=O)NC[C@H]1CN(c2ccc(-c3ccc(CNCc4cnn[nH]4)cc3)c(F)c2)C(=O)O1 [RADEZOLID]
Staphylococcus aureus [1]
  MIC: 0.25 µg/mL (≈ 0.57 µM)
Staphylococcus aureus [2]
  MIC: 0.5 µg/mL (≈ 1.14 µM)
Staphylococcus aureus [3]
  MIC: 0.5 µg/mL (≈ 1.14 µM)
Staphylococcus aureus [4]
  MIC: 0.25 µg/mL (≈ 0.57 µM)
Listeria monocytogenes
  MIC: 0.03 µg/mL (≈ 0.0684 µM)
Legionella pneumophila [5]
  MIC: 0.5 µg/mL (≈ 1.14 µM)
[6]
  EC50: 1.51 µg/mL (≈ 3.44 µM)
Legionella pneumophila [7]
  EC50: 0.47 µg/mL (≈ 1.07 µM)
Staphylococcus aureus [8]
  Activity: 0.91 mg/L
Staphylococcus aureus [9]
  log10cfu: -0.57
Staphylococcus aureus [10]
  log10cfu: -0.96
Staphylococcus aureus [11]
  log10cfu: -0.79
Staphylococcus aureus [12]
  EC50: 0.24 µg/mL (≈ 0.547 µM)
Staphylococcus aureus [13]
  EC50: 0.07 µg/mL (≈ 0.16 µM)
Staphylococcus aureus [14]
  EC50: 0.09 µg/mL (≈ 0.205 µM)
Staphylococcus aureus [15]
  Activity: 0.91 mg/L
Staphylococcus aureus [16]
  Activity: 0.32 mg/L
Staphylococcus aureus [17]
  Activity: 0.28 mg/L
Staphylococcus aureus [18]
  Activity: 0.56 mg/L
Staphylococcus aureus [19]
  Activity: 0.56 mg/L
Staphylococcus aureus [20]
  Activity: 0.97 mg/L
Staphylococcus aureus [21]
  log10cfu: 0.6
Staphylococcus aureus [22]
  Activity: 0.6 mg/L
Staphylococcus aureus [23]
  log10cfu: 0.6
Staphylococcus aureus [24]
  log10cfu: 0.6
Staphylococcus aureus [25]
  Activity: 0.6 mg/L
Staphylococcus aureus [26]
  log10cfu: 0.6
[27]
  Ratio: 8.5
[28]
  Ratio: 14.4
HUVEC
  Ratio: 10.5
[29]
  Ratio: 8.3
Staphylococcus aureus [30]
  EC50: 0.31 µg/mL (≈ 0.707 µM)
Staphylococcus aureus [31]
  EC50: 0.02 µg/mL (≈ 0.0456 µM)
Staphylococcus aureus [32]
  Activity: 1.04 mg/L
Staphylococcus aureus [33]
  Activity: 0.06 mg/L
Staphylococcus aureus [34]
  Activity: 0.52 mg/L
